# Published values collected from several papers.
# Protocols differ between the studies behind these lines.
# Target: Rhodopsin kinase GRK7 (GRK7, Homo sapiens, UniProt Q8WTQ7)
# Residues used in one study (Q8WTQ7 1-553): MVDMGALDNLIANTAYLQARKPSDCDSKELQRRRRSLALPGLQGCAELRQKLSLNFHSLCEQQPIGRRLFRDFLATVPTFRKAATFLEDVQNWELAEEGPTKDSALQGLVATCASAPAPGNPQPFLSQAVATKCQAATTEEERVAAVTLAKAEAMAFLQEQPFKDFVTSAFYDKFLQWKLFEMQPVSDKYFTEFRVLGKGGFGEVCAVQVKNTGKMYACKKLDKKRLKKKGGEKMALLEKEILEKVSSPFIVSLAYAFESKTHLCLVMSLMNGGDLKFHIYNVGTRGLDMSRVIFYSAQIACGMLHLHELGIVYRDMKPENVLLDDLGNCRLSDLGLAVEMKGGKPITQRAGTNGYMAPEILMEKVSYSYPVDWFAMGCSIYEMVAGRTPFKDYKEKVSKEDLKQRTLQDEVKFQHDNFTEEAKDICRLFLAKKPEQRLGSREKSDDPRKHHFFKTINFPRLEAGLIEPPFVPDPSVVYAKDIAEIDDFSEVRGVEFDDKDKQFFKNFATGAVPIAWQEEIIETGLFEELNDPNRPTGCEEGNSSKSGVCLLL
Compound,observed,technique,concentration,remaining binding
NS(=O)(=O)c1cc(NC(=O)Cc2ccccc2)ccc1Oc1cccc(Cl)c1,cell-free assay,competition with immobilised ligand,1 µM,77%
c1cnn2ncc(-c3ccnc(N4CCC45COC5)n3)c2c1,binding,,1 µM,66%
c1cncc(-c2cccc(Nc3nccc(NC4CCCCC4)n3)c2)c1,binding,competition with immobilised ligand,10 µM,16%
COc1ncc2cc3ccccc3nc2c1C#N,cell-free assay,competition with immobilised ligand,5 µM,100%
COc1ccnn2ncc(-c3ccnc(N(C)C)n3)c12,binding,,1 µM,94%
O=C(NCCCN1CCOCC1)c1ccc(Nc2nccc(-c3cc4ccccc4s3)n2)cc1,binding,competition with immobilised ligand,1 µM,100%
CCN1CCN(Cc2ccc(C(=O)Nc3ccc(C)c(Oc4ccc5c(c4)CC(=O)N5)c3)cc2C(F)(F)F)CC1,binding,competition with immobilised ligand,1 µM,100%
O=S(=O)(NC1CCC(c2cc(F)ccc2F)(S(=O)(=O)c2ccc(Cl)cc2)CC1)C(F)(F)F (stereo not shown),cell-free assay,competition with immobilised ligand,1 µM,100%
N[C@@H]1CCN(c2nccc(-c3cnn4ncccc34)n2)C1,binding,,1 µM,100%
O=C(NCCCC1CCCCC1)c1ccc(CNC(=O)c2cnn(-c3ccccc3)c2C(F)(F)F)cc1,cell-free assay,competition with immobilised ligand,0.1 µM,100%
COc1cnc(Nc2cccc(S(N)(=O)=O)c2)nc1N1CCN(c2ccccc2)CC1,binding,competition with immobilised ligand,1 µM,58%
O=C(c1ccc(Nc2nccc(-c3cc4ccccc4s3)n2)cc1)N1CCC(N2CCCC2)CC1,binding,competition with immobilised ligand,1 µM,79%
C[C@H](c1ccc(F)cc1)N(Cc1cccc(C(=O)O)c1)C(=O)c1cnc2ccccc2c1,cell-free assay,competition with immobilised ligand,1 µM,100%
O=C(c1ccc(Nc2ncc(Cl)c(-c3ccc(Cl)s3)n2)cc1)N1CCC(N2CCCC2)CC1,binding,competition with immobilised ligand,1 µM,84%
CN(C)c1nccc(-c2cnn3ncccc23)n1,binding,,1 µM,100%
CCC(=O)N[C@@H]1CC[C@H](C(=O)N(C)c2ccc(-c3nc4ccccc4o3)cc2)C1,cell-free assay,competition with immobilised ligand,1 µM,93%
Cc1cnn2ncc(-c3ccnc(N(C)C)n3)c2c1,binding,,1 µM,84%
O=C(Nc1c[nH]nc1C(=O)NC1CCNCC1)c1cc(F)cc(F)c1,binding,competition with immobilised ligand,1 µM,84%
C[C@H]1CCN(c2nccc(-c3cnn4ncccc34)n2)C1,binding,,1 µM,78%
CN(C)CC#Cc1ccc(OCCCc2sc(N3CCc4cccc(C(=O)Nc5nc6ccccc6s5)c4C3)nc2C(=O)O)c(F)c1,cell-free assay,competition with immobilised ligand,1 µM,97%
CC1CCCN1c1nccc(-c2cnn3ncccc23)n1 (stereo not shown),binding,,1 µM,100%
COc1cnc(Nc2cccc(S(N)(=O)=O)c2)nc1N1CCN(c2ccccc2)C(=O)C1,binding,competition with immobilised ligand,1 µM,61%
